According to ChEMBL document CHEMBL3045743, “Synthesis and herbicidal activity of isoindoline-1,3-dione substituted benzoxazinone derivatives containing a carboxylic ester group” (J Agric Food Chem, 2009):

Legend:
[1] = test system: Abutilon theophrasti; assay: Post-emergence herbicidal activity against Abutilon theophrasti (velvetleaf) assessed as growth inhibition at 75 g.a.i./ha applied at two-leaf stage measured after 15 days; type: functional; conditions: 360 h, read-out: GI
Procedure, shortened: (§1)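 Pot-grown weeds sown 5 mm deep in greenhouse clay soil (pH 6.5, 1.7% organic matter, CEC 12.9 cmol/kg) at 22-25 °C. Stock diluted with water and sprayed post-emergence: dicots at 2-leaf stage, monocots at 1-leaf stage. Untreated and DMF solvent controls were included. % growth inhibition was scored visually versus untreated controls after 15 days. Triplicates averaged.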

[2] = test system: Echinochloa crus-galli; assay: Pre-emergence herbicidal activity against Echinochloa crus-galli (barnyard grass) assessed as growth inhibition at 75 g.a.i./ha applied 24 hr after seeds were sown measured after 15 days; type: functional; conditions: read-out: GI
Procedure, shortened: (§2)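 Weeds sown 5 mm deep in pots of greenhouse clay soil (pH 6.5, 37.5% clay, CEC 12.9 cmol/kg) and grown at 22-25 °C. Water-diluted formulation was applied pre-emergence 24 h after sowing. Untreated and DMF solvent controls were included. Growth inhibition was visually rated in % against untreated controls after 15 days, as the mean of triplicates.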

[3] = test system: Digitaria sanguinalis; assay: Pre-emergence herbicidal activity against Digitaria sanguinalis (hairy crabgrass) assessed as growth inhibition at 75 g.a.i./ha applied 24 hr after seeds were sown measured after 15 days; type: functional; conditions: read-out: GI; procedure, shortened: as §2
[4] = test system: Arachis hypogaea; assay: Phytotoxicity against Arachis hypogaea (peanut) assessed as growth inhibition at 37.5 g.a.i/ha pre-emergent application measured after 15 days by greenhouse crop selectivity assay; type: organism-based; conditions: in vivo, other, 360 h
Procedure, shortened: (§3)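 Pre-emergence greenhouse crop selectivity test on pot-grown plants in clay soil (pH 6.5, 1.7% organic matter, 37.5% clay, CEC 12.9 cmol/kg). Stock solutions were diluted with water and applied at 300, 150, 75 or 37.5 g a.i./ha, in triplicate. After 15 days, phytotoxicity was scored visually against untreated controls as % crop growth inhibition, averaged over the triplicates.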

[5] = test system: Oryza sativa; assay: Phytotoxicity against Oryza sativa (rice) assessed as growth inhibition at 7.5 to 60 g.a.i/ha post-emergent application measured after 15 days by greenhouse crop selectivity assay; type: organism-based, L.; conditions: in vivo, other, 360 h
Procedure, shortened: (§4)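 Postemergence crop selectivity test on pot-grown plants in a greenhouse, in clay soil (pH 6.5, 1.7% organic matter, CEC 12.9 cmol/kg). Stock was diluted with water and sprayed at 60, 30, 15 or 7.5 g a.i./ha, in triplicate. Growth inhibition was rated visually against untreated controls after 15 days and given as the triplicate mean percentage.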

[6] = test system: Glycine max; assay: Phytotoxicity against Glycine max (soybean) assessed as growth inhibition at 7.5 to 60 g.a.i/ha post-emergent application measured after 15 days by greenhouse crop selectivity assay; type: organism-based; conditions: in vivo, other, 360 h; procedure, shortened: as §4
[7] = Phytotoxicity against Oryza sativa (rice) assessed as growth inhibition at 150 g.a.i/ha pre-emergent application measured after 15 days by greenhouse crop selectivity assay; type: organism-based, L.; conditions: in vivo, read-out: GI; procedure, shortened: as §3
[8] = test system: Zea mays; assay: Phytotoxicity against Zea mays (maize) assessed as growth inhibition at 37.5 g.a.i/ha pre-emergent application measured after 15 days by greenhouse crop selectivity assay; type: organism-based; conditions: in vivo, other, 360 h; procedure, shortened: as §3
[9] = test system: Gossypium; assay: Phytotoxicity against Gossypium (cotton) assessed as growth inhibition at 150 g.a.i/ha pre-emergent application measured after 15 days by greenhouse crop selectivity assay; type: organism-based; conditions: in vivo, other, 360 h; procedure, shortened: as §3
[10] = test system: Glycine max; assay: Phytotoxicity against Glycine max (soybean) assessed as growth inhibition at 300 g.a.i/ha pre-emergent application measured after 15 days by greenhouse crop selectivity assay; type: organism-based; conditions: in vivo, other, 360 h; procedure, shortened: as §3
[11] = test system: Glycine max; assay: Phytotoxicity against Glycine max (soybean) assessed as growth inhibition at 150 g.a.i/ha pre-emergent application measured after 15 days by greenhouse crop selectivity assay; type: organism-based; conditions: in vivo, other, 360 h; procedure, shortened: as §3
[12] = test system: Glycine max; assay: Phytotoxicity against Glycine max (soybean) assessed as growth inhibition at 75 g.a.i/ha pre-emergent application measured after 15 days by greenhouse crop selectivity assay; type: organism-based; conditions: in vivo, other, 360 h; procedure, shortened: as §3
[13] = test system: Setaria viridis; assay: Post-emergence herbicidal activity against Setaria viridis (green foxtail) assessed as growth inhibition at 7.5 g.a.i./ha applied at one-leaf stage measured after 15 days; type: functional; conditions: 360 h, read-out: GI; procedure, shortened: as §1
[14] = test system: Chenopodium album; assay: Post-emergence herbicidal activity against Chenopodium album assessed as growth inhibition at 7.5 g.a.i./ha applied at two-leaf stage measured after 15 days; type: functional; conditions: 360 h, read-out: GI; procedure, shortened: as §1
[15] = test system: Abutilon theophrasti; assay: Pre-emergence herbicidal activity against Abutilon theophrasti (velvetleaf) assessed as growth inhibition at 7.5 g.a.i./ha applied 24 hr after seeds were sown measured after 15 days; type: functional; conditions: read-out: GI; procedure, shortened: as §2
[16] = test system: Echinochloa crus-galli; assay: Post-emergence herbicidal activity against Echinochloa crus-galli (barnyard grass) assessed as growth inhibition at 75 g.a.i./ha applied at one-leaf stage measured after 15 days; type: functional; conditions: 360 h, read-out: GI; procedure, shortened: as §1
[17] = test system: Digitaria sanguinalis; assay: Post-emergence herbicidal activity against Digitaria sanguinalis (hairy crabgrass) assessed as growth inhibition at 37.5 g.a.i./ha applied at one-leaf stage measured after 15 days; type: functional; conditions: 360 h, read-out: GI; procedure, shortened: as §1
[18] = test system: Setaria viridis; assay: Pre-emergence herbicidal activity against Setaria viridis (green foxtail) assessed as growth inhibition at 37.5 g.a.i./ha applied 24 hr after seeds were sown measured after 15 days; type: functional; conditions: read-out: GI; procedure, shortened: as §2
[19] = test system: Echinochloa crus-galli; assay: Pre-emergence herbicidal activity against Echinochloa crus-galli (barnyard grass) assessed as growth inhibition at 37.5 g.a.i./ha applied 24 hr after seeds were sown measured after 15 days; type: functional; conditions: read-out: GI; procedure, shortened: as §2
[20] = test system: Abutilon theophrasti; assay: Pre-emergence herbicidal activity against Abutilon theophrasti (velvetleaf) assessed as growth inhibition at 37.5 g.a.i./ha applied 24 hr after seeds were sown measured after 15 days; type: functional; conditions: read-out: GI; procedure, shortened: as §2
[21] = test system: Setaria viridis; assay: Post-emergence herbicidal activity against Setaria viridis (green foxtail) assessed as growth inhibition at 15 g.a.i./ha applied at one-leaf stage measured after 15 days; type: functional; conditions: 360 h, read-out: GI; procedure, shortened: as §1
[22] = test system: Echinochloa crus-galli; assay: Post-emergence herbicidal activity against Echinochloa crus-galli (barnyard grass) assessed as growth inhibition at 15 g.a.i./ha applied at one-leaf stage measured after 15 days; type: functional; conditions: 360 h, read-out: GI; procedure, shortened: as §1
[23] = test system: Digitaria sanguinalis; assay: Post-emergence herbicidal activity against Digitaria sanguinalis(hairy crabgrass) assessed as growth inhibition at 15 g.a.i./ha applied at one-leaf stage measured after 15 days; type: functional; conditions: 360 h, read-out: GI; procedure, shortened: as §1
[24] = test system: Abutilon theophrasti; assay: Post-emergence herbicidal activity against Abutilon theophrasti (velvetleaf) assessed as growth inhibition at 15 g.a.i./ha applied at two-leaf stage measured after 15 days; type: functional; conditions: 360 h, read-out: GI; procedure, shortened: as §1
[25] = test system: Brassica rapa subsp. oleifera; assay: Phytotoxicity against Brassica rapa subsp. oleifera assessed as growth inhibition at 150 g.a.i/ha pre-emergent application measured after 15 days by greenhouse crop selectivity assay; type: functional; conditions: pre-emergence, 360 h, read-out: GI
Procedure, shortened: (§5)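 Pot-grown crop in greenhouse clay soil (pH 6.5, 1.7% organic matter, 37.5% clay, CEC 12.9 cmol/kg). Stock diluted with water and applied pre-emergence at 300, 150, 75 or 37.5 g a.i./ha. Cultivated 15 days, then phytotoxicity scored visually as % growth inhibition versus untreated controls. Triplicate treatments, averaged.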

[26] = test system: Brassica rapa subsp. oleifera; assay: Phytotoxicity against Brassica rapa subsp. oleifera assessed as growth inhibition at 37.5 g.a.i/ha pre-emergent application measured after 15 days by greenhouse crop selectivity assay; type: functional; conditions: pre-emergence, 360 h, read-out: GI; procedure, shortened: as §5
[27] = Phytotoxicity against Oryza sativa (rice) assessed as growth inhibition at 300 g.a.i/ha pre-emergent application measured after 15 days by greenhouse crop selectivity assay; type: organism-based, L.; conditions: in vivo, read-out: GI; procedure, shortened: as §3
[28] = Phytotoxicity against Oryza sativa (rice) assessed as growth inhibition at 75 g.a.i/ha pre-emergent application measured after 15 days by greenhouse crop selectivity assay; type: organism-based, L.; conditions: in vivo, 75 g.a.i/ha, read-out: GI; procedure, shortened: as §3

Structure (SMILES) | inhibition of growth at 75 g/ha [1] | inhibition of growth at 75 g/ha [2] | inhibition of growth at 75 g/ha [3] | growth inhibition (GI) [4] | Activity [5] | Activity [6] | inhibition at 360 h [7] | growth inhibition (GI) [8] | growth inhibition (GI) [9] | inhibition of growth at 7.5 g/ha [13] | inhibition of growth at 7.5 g/ha [14] | inhibition of growth at 7.5 g/ha [15] | inhibition of growth at 75 g/ha [16] | inhibition of growth at 37.5 g/ha [17] | inhibition of growth at 37.5 g/ha [18] | inhibition of growth at 37.5 g/ha [19] | inhibition of growth at 37.5 g/ha [20] | inhibition of growth at 15 g/ha [21] | inhibition of growth at 15 g/ha [22] | inhibition of growth at 15 g/ha [23] | also measured
CCOC(=O)C(CC)N1C(=O)C(C)Oc2cc(F)c(N3C(=O)C4=C(CCCC4)C3=O)cc21 (stereo not drawn) | > 80% | > 80% | > 80% | Not Active | Toxic | Toxic | > 10% | Not Active | Not Active | 20% | 100% | 0% | > 80% | 70% | 0% | 0% | 70% | 30% | 0% | 50% | growth inhibition (GI) [10]: Not Active; growth inhibition (GI) [11]: Not Active; growth inhibition (GI) [12]: Not Active; inhibition of growth at 15 g/ha [24]: 100%; inhibition of growth at 150 g/ha [25]: > 10%; inhibition of growth at 37.5 g/ha [26]: > 10%; inhibition at 360 h [27]: > 10%
CCOC(=O)C(C)N1C(=O)C(C)Oc2cc(F)c(N3C(=O)C4=C(CCCC4)C3=O)cc21 (stereo not drawn) | > 80% | > 80% | > 80% | Not Active | Toxic | Toxic | > 10% | Not Active | Not Active | 20% | 100% | 0% | > 80% | 50% | 60% | 30% | 20% | 30% | 30% | 30% | inhibition at 360 h [28]: > 10%; growth inhibition (GI) [10]: Not Active; growth inhibition (GI) [11]: Not Active; growth inhibition (GI) [12]: Not Active; inhibition of growth at 15 g/ha [24]: 100%; inhibition of growth at 150 g/ha [25]: > 10%; inhibition of growth at 37.5 g/ha [26]: > 10%; inhibition at 360 h [27]: > 10%
COC(=O)C(C)N1C(=O)C(C)Oc2cc(F)c(N3C(=O)C4=C(CCCC4)C3=O)cc21 (stereo not drawn) | > 80% | > 80% | > 80% | Not Active | Toxic | Toxic | > 10% | Not Active | Not Active | 10% | 100% | 50% | > 80% | 60% | 80% | 80% | 70% | 50% | 30% | 20% | inhibition at 360 h [28]: > 10%; growth inhibition (GI) [10]: Not Active; growth inhibition (GI) [11]: Not Active; growth inhibition (GI) [12]: Not Active; inhibition of growth at 15 g/ha [24]: 100%; inhibition of growth at 150 g/ha [25]: > 10%; inhibition of growth at 37.5 g/ha [26]: > 10%; inhibition at 360 h [27]: > 10%
C#CCN1C(=O)COc2cc(F)c(N3C(=O)C4=C(CCCC4)C3=O)cc21 [FLUMIOXAZIN] | > 80% | > 80% | > 80% | Not Active | Toxic | Toxic | > 10% | Not Active | Not Active | 80% | 100% | 50% | > 80% | 95% | 80% | 70% | 100% | 90% | 70% | 90% | inhibition at 360 h [28]: > 10%; inhibition of growth at 15 g/ha [24]: 100%; inhibition of growth at 150 g/ha [25]: > 10%; inhibition of growth at 37.5 g/ha [26]: > 10%; inhibition at 360 h [27]: > 10%
